This is a sample that favours compounds with a hit; in the whole collection about 3% have one here.
GC-A act: GC-A (human) enzyme activation. P16066. HEK293 GC-A cells, cGMP TR-FRET, EC30 ANP; 0% at EC30 ANP, 100% saturating ANP. activation, % at 10 µM. 370,000 compounds, 0.14% hits. AID 1671463; in the data active = activation above about 40%
NPR2 activator: GC-B (human) receptor activation; 370,000 compounds, 0.11% hits; HEK293-GC-B cells, CNP EC30, cGMP TR-FRET; 0% at EC30 CNP, 100% saturating CNP; P20594; activation, % at 10 µM;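 active = activation at 10 µM reaching about 35% in either raw or pattern-adjusted values, limit read from the data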
Lipid droplet: hepatic lipid droplet formation modulation; AID 1656; 240,000 compounds, 0.4% hits; AML12 mouse hepatocytes, oleate lipid droplets, BODIPY imaging; inhibition, % at 6.5 µM;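 active = lipid droplet intensity inhibited by at least 50%, with more than 500 cells counted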
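Assay system: AML12 mouse liver cells | Compound: 6.5 µM single-point dosing | Schedule: Overnight exposure | Technique: Fluorescence imaging, 20x objective, two fields per well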
GASC-1 inh: inhibitors of human GASC-1 (JMJD2C) demethylase | inhibition, % at 2.35 µM | GST-JMJD2C(1-420) H3K9me3 demethylation, DELFIA europium | Q9H3R0 | 330,000 compounds, 0.069% hits;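 active = more than half of a compound's replicate wells show inhibition beyond 50%, single wells judged on their own value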;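 also: signal counts dimethyl H3K9 product captured on neutravidin plate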
aDG glyco up: increases alpha dystroglycan glycosylation | Pro5-aDG cells, alpha-DG glycosylation AlphaScreen (IIH6); 0% Pro5, 100% B10-LARGE cell signal | activation, % at 10 µM | 360,000 compounds, 0.22% hits;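 active = activation of at least 8% versus controls, or a plate z-score of at least 8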;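 also: Pro5 are CHO cells carrying HIG-tagged alpha-DG that lacks glycosylation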
NR3A LBD binder: modulates the human NR3A ligand-binding domain; NR3A LBD differential scanning fluorimetry, Tm shift; 0% = protein alone, 100% = glycine-bound protein; Tm shift relative to glycine control, % at 25 µM; 340,000 compounds, 2.5% hits; AID 1259313;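 active = melting temperature shift of at least 10% of the positive control shift, at one fixed dose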
A number is an active result; – = inactive; · = no result shown.

SMILES	GC-A act	NPR2 activator	Lipid droplet	GASC-1 inh	aDG glyco up	NR3A LBD binder
C/C(=N\NC(=O)c1nnn(-c2nonc2N)c1CN(C)c1ccccc1)c1ccccc1O	–	–	–	–	–	13.9
COc1ccc(Nc2ncnc3sc(-c4ccccc4)cc23)cc1	–	–	·	–	–	16
CC(=O)Nc1ccc(NC(=O)/C=C/c2cccc(C(F)(F)F)c2)cc1	–	–	–	–	–	18.1
Cc1ccc(C(=O)Nc2ccc(S(=O)(=O)N3CCOCC3)cc2)cc1Br	–	–	·	–	–	33.6
COc1ccc(-c2coc3cc(O)cc(O)c3c2=O)cc1	–	–	–	–	–	11.9
O=C(Nc1ccc(NC(=O)c2cccs2)cc1)c1ccc2c(c1)OCCO2	–	–	–	–	–	28.7
O=C(Nc1ccc(Br)cc1)c1cccc(N2C(=O)CCC2=O)c1	–	–	–	–	–	14.1
COc1ccc(N2CCN(C(=O)C(Cc3ccccc3)NC(=O)c3ccccc3)CC2)cc1 (stereo unspecified)	–	–	·	·	–	–
CCN(CC)S(=O)(=O)c1ccc2oc(C(=O)N3CCOCC3)c(C)c2c1	–	–	–	–	–	–
CC(C)=CCc1c(O)cc2c(=O)c3ccc(O)cc3oc2c1O	–	–	·	–	–	25
Nc1[nH]c(C(=O)c2ccccc2)c(-c2cccc3ccccc23)c1C(=O)c1ccc(Br)cc1	–	–	·	·	·	·
CCOC(=O)C1CCN(C(=O)c2ccc(C)c(S(=O)(=O)N3CCCC3)c2)CC1	–	–	–	–	–	11
O=C(CSc1ccc(Cl)cc1)Nc1ccc(NC(=O)c2ccco2)cc1	–	–	–	–	–	21.0
COc1ccc(CCNc2nc(C)nc3c2oc2ccccc23)cc1OC	–	–	–	–	–	–
O=C(N/N=C/c1ccc([N+](=O)[O-])cc1)c1ccc(COc2ccccc2-c2ccccc2)cc1	–	–	–	–	–	16
O=C(NCC1CC1)c1ccc(Nc2nc3ccc(Br)cc3[nH]2)cc1	–	–	·	–	–	28
COCc1[nH]nc2c1C(c1ccc(C)cc1)N(c1ccc(OC)cc1)C2=O (stereo unspecified)	–	–	·	·	·	·
CC(O)C1C(=O)OC2(C)CC(C)(C)NC(=S)N12 (stereo unspecified)	–	–	–	–	–	–
O=C(Nc1cccc([N+](=O)[O-])c1)c1cccc(C(=O)Nc2cccc([N+](=O)[O-])c2)c1	–	–	–	–	–	–
CCCc1nc2c(C)cc(Br)cn2c1Cc1cccc(F)c1	–	–	·	·	–	·
O=C(COc1ncnc2c1cnn2-c1ccccc1)Nc1ccc(S(=O)(=O)N2CCCCC2)cc1	–	–	–	–	–	18
N/C(=N\OC(=O)c1cccc(Br)c1)c1ccc(Br)cc1	–	–	·	–	–	23.1
COCc1cn([C@H]2C[C@@H]3O[C@H](CO)CC[C@@H]3O[C@@H]2CCc2ccc(-c3ccc(OC)cc3)cc2)nn1	–	–	·	·	·	·
Cc1cnc(Nc2nc3ccccc3o2)nc1C(=O)Nc1cccc(C(F)(F)F)c1	–	–	·	–	–	–
CC(C)(C)NC(=O)C(c1cc2ccccc2o1)n1c(=O)c(-c2ccccc2)nc2ccccc21 (stereo unspecified)	–	–	·	·	–	·
SMILES	GC-A act	NPR2 activator	Lipid droplet	GASC-1 inh	aDG glyco up	NR3A LBD binder
Cc1cccc(Nc2nc(-c3ccc(O)c(O)c3)cs2)n1	–	–	–	–	–	39
Cc1ccc(NC(=O)Nc2cccc(Cl)c2)c(C(=O)O)c1	–	–	–	–	–	12
CC(C)(c1ccccc1)c1ccc(OCCn2cnc3ccccc3c2=O)cc1	–	–	–	–	–	21.5
O=C(O)CC1CC(O)CCC1=O (stereo unspecified)	–	–	·	·	–	·
O=C(CO/N=C/c1cccc([N+](=O)[O-])c1)Nc1ccc2ccccc2c1	–	–	–	–	–	13
Cc1nc2sccn2c1-c1csc(NCc2ccccc2)n1	–	–	·	–	5.9	–
C=CCN1C(=O)[C@@H](CC(=O)NCC23CC4CC(CC(C4)C2)C3)[C@]2(C(=O)OCC)CCCCC/C=C/12	–	–	·	·	·	·
CCOc1ccc(NC(=O)COC(=O)CCCc2c[nH]c3ccccc23)cc1	–	–	·	–	–	27.6
COc1cccc2c(NCc3ccccc3)nc(-n3c(N)nc4ccccc43)nc12	–	–	·	·	·	·
Cc1cccc(C(=O)Nc2ccc(C(=O)/C=C/c3cccnc3)cc2)c1	–	–	–	–	–	24
CCc1ccc(NC(=O)CCC(=O)N2CCSc3ccccc32)cc1	–	–	–	–	–	–
O=C(COc1ccc2c(c1)OCO2)Nc1nccs1	–	–	–	–	–	–
COCO[C@@H]1CC(CO)=C[C@H]2OCO[C@H]21	–	–	·	·	·	·
Cc1ccc(C2=NOC(=O)/C2=C\c2ccc(C)o2)cc1	–	–	–	–	–	13
CSc1ccccc1NC(=O)Nc1cccc(Cl)c1	–	–	–	–	–	10
CCCN(CCC)CCCNC(=O)c1ccc2c(c1)N(CC)C(=O)c1ccccc1S2=O (stereo unspecified)	–	–	·	–	–	–
COc1ccc(NC(=O)c2cc(-c3ccc(C)cc3O)n[nH]2)c(OC)c1	–	–	–	–	–	38
COc1ccc(Nc2nc(NCc3ccco3)nc(N/N=C/c3ccc(O)cc3)n2)cc1	–	–	–	–	–	19.1
CCCOc1ccc(OCCSc2nnc(N)s2)cc1	–	–	–	–	·	–
C=CCN1[C@H](C#N)[C@@H](c2ccc(Br)cc2)[C@H]1CO	–	–	·	·	·	·
COc1cc(C#Cc2c(-c3cncn3C)n(C)c3ccc(-c4ccc(OC)c(OC)c4)cc23)cc(OC)c1	–	–	·	–	–	–
CCN(CC)CCNC(=O)c1ccc(NCN2C(=O)NC(c3ccccc3)(c3ccccc3)C2=O)cc1	–	–	·	·	·	·
CNC(=O)Nc1ccc(C2SCCS2)cc1	–	–	–	–	–	–
CC(C)(C)CSc1nnc(-c2cccnc2)n1Cc1ccccc1	–	–	·	·	·	·
O=C(Nc1ccc(F)cc1)c1ccccc1	–	–	–	–	–	16
CCc1ccc(-c2cc(C(=O)NN3CCOCC3)c3ccccc3n2)cc1	–	–	–	–	–	11
O=C(CNC(=O)c1ccco1)NNC(=O)c1n[nH]c(=O)c2ccccc12	–	–	·	–	–	–
COc1cc(-c2nc3cnccn3c2Nc2c(C)cccc2C)ccc1O	–	–	–	–	–	–
CCCCCCNC(=O)C1CSCCS(=O)(=O)N1Cc1ccc(OC)cc1 (stereo unspecified)	–	–	·	·	·	·
